Assay results published in ChEMBL document CHEMBL4261552, “4-Hydroxy-N-[3,5-bis(trifluoromethyl)phenyl]-1,2,5-thiadiazole-3-carboxamide: a novel inhibitor of the canonical NF-κB cascade” (Medchemcomm, 2017).
Calls of active or inactive are those of the source. No cut-off for these calls is given here.

Experiments:
[1] = biological target: T1, Inhibitor of nuclear factor kappa-B kinase subunit alpha (Homo sapiens, UniProt O15111); assay: Inhibition of human IKKalpha using ERLLDDRHDSGLDSMKDEE as substrate after 60 mins in presence of ATP by ADP-Glo kinase assay
T1 sequence (O15111 whole entry): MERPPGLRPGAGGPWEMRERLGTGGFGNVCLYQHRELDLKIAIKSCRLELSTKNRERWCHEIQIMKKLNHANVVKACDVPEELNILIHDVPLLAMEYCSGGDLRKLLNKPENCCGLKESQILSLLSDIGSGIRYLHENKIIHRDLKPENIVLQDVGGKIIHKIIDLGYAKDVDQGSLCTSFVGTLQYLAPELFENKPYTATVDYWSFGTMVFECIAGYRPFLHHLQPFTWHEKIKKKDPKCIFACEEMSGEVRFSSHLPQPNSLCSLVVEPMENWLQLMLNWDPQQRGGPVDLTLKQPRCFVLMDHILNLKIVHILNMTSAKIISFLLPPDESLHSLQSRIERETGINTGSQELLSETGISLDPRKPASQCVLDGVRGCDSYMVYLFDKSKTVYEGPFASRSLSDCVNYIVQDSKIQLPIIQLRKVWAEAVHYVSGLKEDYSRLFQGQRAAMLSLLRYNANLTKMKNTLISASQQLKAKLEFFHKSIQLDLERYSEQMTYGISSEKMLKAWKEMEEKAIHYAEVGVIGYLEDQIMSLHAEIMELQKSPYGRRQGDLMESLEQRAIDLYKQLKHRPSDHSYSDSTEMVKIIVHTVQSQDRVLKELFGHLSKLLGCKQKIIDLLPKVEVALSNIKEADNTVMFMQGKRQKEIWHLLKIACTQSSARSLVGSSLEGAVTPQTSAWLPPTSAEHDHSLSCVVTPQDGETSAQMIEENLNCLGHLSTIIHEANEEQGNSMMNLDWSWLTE

[2] = biological target: T2, Inhibitor of nuclear factor kappa-B kinase subunit alpha (Homo sapiens) (UniProt O15111); assay: Inhibition of human IKKalpha at 100 uM using ERLLDDRHDSGLDSMKDEE as substrate after 60 mins in presence of ATP by ADP-Glo kinase assay relative to control
T2 sequence (whole entry): T1 sequence (O15111 whole entry)

[3] = biological target: T3, Inhibitor of nuclear factor kappa-B kinase subunit epsilon (Homo sapiens) (UniProt Q14164); assay: Inhibition of human IKKepsilon at 100 uM using ERLLDDRHDSGLDSMKDEE as substrate after 60 mins in presence of ATP by ADP-Glo kinase assay relative to control
T3 sequence (whole entry): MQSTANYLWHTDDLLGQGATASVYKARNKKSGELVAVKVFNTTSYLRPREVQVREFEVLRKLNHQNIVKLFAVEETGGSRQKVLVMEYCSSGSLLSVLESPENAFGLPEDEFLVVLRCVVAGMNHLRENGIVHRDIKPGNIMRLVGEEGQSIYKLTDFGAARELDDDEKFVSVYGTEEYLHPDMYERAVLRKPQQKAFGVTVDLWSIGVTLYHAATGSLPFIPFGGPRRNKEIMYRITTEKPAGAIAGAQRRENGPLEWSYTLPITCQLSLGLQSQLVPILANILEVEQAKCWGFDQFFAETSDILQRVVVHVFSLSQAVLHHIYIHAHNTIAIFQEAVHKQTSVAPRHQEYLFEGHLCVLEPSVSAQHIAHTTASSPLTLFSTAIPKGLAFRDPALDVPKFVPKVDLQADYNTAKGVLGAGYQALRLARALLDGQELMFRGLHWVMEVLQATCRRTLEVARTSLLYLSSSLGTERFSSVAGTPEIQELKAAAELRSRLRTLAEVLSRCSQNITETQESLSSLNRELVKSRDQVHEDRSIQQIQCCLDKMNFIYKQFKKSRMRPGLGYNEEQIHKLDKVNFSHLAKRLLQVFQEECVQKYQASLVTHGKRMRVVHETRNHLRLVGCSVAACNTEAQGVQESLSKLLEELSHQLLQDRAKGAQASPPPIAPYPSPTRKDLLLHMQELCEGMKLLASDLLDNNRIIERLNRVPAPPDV

[4] = biological target: T4, Mitogen-activated protein kinase kinase kinase 14 (Homo sapiens, UniProt Q99558); assay: Inhibition of human NIK using AKDVDQGSLCTSFVGTLQY as substrate after 60 mins in presence of ATP by ADP-Glo kinase assay
Target sequence in this assay (Q99558 whole entry): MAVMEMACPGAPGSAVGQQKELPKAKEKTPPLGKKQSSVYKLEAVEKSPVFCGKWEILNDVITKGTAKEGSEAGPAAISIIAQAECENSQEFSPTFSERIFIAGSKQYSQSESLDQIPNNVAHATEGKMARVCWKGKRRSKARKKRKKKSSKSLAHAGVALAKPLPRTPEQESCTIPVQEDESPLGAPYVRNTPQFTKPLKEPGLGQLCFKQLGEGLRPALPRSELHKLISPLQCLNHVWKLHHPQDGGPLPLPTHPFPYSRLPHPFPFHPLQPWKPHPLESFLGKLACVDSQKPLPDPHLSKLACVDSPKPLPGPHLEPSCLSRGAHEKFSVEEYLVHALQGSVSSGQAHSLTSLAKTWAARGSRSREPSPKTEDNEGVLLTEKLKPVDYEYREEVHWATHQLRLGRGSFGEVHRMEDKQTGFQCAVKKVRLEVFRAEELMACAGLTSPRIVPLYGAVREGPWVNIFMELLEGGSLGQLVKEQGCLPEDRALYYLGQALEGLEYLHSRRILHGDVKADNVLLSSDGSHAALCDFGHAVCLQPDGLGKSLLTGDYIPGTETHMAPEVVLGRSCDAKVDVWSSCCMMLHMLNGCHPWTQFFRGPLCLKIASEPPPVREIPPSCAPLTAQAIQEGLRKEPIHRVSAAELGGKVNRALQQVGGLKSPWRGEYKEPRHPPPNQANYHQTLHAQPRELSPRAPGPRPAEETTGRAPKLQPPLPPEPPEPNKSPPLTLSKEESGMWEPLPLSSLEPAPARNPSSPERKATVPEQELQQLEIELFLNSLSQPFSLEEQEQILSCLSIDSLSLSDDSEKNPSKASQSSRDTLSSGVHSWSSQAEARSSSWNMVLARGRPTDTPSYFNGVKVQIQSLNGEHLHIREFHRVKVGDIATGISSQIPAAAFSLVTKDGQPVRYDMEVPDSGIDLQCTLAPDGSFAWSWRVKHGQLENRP

[5] = biological target: T4, Mitogen-activated protein kinase kinase kinase 14; assay: Inhibition of human NIK at 100 uM using AKDVDQGSLCTSFVGTLQY as substrate after 60 mins in presence of ATP by ADP-Glo kinase assay relative to control
Target sequence in this assay (Q99558 whole entry, looked up): as the sequence (Q99558 whole entry) above

[6] = organism: Homo sapiens; assay: Inhibition of canonical NF-kB signaling pathway in human THP1 cells assessed as reduction in LPS-induced IkBalpha degradation preincubated for 60 mins followed by LPS addition measured after 30 mins by immunoblot analysis; type: cell-based
How it was run: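 THP-1 cells in RPMI-1640 with 10% FBS. Cells exposed 60 min to compound, then 30 min to LPS 1 µg/mL. Lysates immunoblotted at 20 µg/lane for IκBα and β-actin, with ECL detection. Band signals normalized as % of control; apparent IC50 by non-linear regression; mean ± SD of three independent experiments.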

[7] = test system: MDA-MB-231; assay: Cytotoxicity against human MDA-MB-231 cells after 72 hrs by CellTox green assay; type: cell-based; conditions: MDA-MB-231, 72 h
How it was run: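 MDA-MB-231 cells (5×10^3/well) exposed to 0.001 - 100 µM compound or DMSO vehicle for 72 h. Membrane-integrity loss read by CellTox green fluorescence. IC50 taken by nonlinear regression; mean ± SD of three independent experiments.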

[8] = biological target: Inhibitor of NF-kappa-B kinase (IKK) (Homo sapiens) (UniProt O14920+O15111+Q9Y6K9); assay: Inhibition of IKKbeta/IKKalpha/NEMO complex immunoprecipated from TNFalpha-stimulated human Jurkat cells at 100 uM relative to control
[9] = biological target: T2, Inhibitor of nuclear factor kappa-B kinase subunit alpha (Homo sapiens); assay: Induction of IKKalpha phosphorylation at S176/180 residues in TNFalpha-stimulated human Jurkat cells at 10 uM preincubated for 60 mins followed by TNFalpha-stimulation for 20 mins by immunoblot analysis; type: cell-based
How it was run: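 Jurkat E6.1 cells in X-VIVO 15 with 10% FBS, passages 5–10, were pretreated 60 min with 10 µM compound (DMSO vehicle), then stimulated 20 min with TNFα 15 ng/mL. Lysates were made with protease and phosphatase inhibitors, 20 µg/lane was run on 12% SDS-PAGE, and IKKα/IKKβ phosphorylation was detected by immunoblot with ECL. Three independent experiments were run.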

Row | Compound | IC50 [1] [µM] | inhibition [2] [%] | inhibition [3] [%] | IC50 [4] [µM] | inhibition [5] [%] | inhibition [6] | IC50 [7] [µM] | inhibition [8] [%] | Activity [9]
1 | O=C(Nc1cc(C(F)(F)F)cc(C(F)(F)F)c1)c1nsnc1O | > 100 | 25.2 | 30.2 | > 100 | 4.34 | Dose-dependent effect | 53 | – | –
2 | O=C(Nc1cc(C(F)(F)F)cc(C(F)(F)F)c1)c1cc(Cl)ccc1O [IMD-0354] | > 100 | 3.45 | 30.5 | > 100 | 13.8 | – | 0.85 | 40 | Active
